ChEMBL document CHEMBL4145508 (Eur J Med Chem, 2018)
Calls of active or inactive are those of the source. The calls are words filed in the database; no cut-off is given here.

What was measured:
Neuraminidase [1] = target: T1, Neuraminidase (Influenza A virus, UniProt B4URF0); parameters: species or system chicken/china/1220/2012(H5N1)
Neuraminidase [2] = target: T1, Neuraminidase; parameters: species or system duck/Guangdong/674/2014(H5N6)
Influenza A virus [3] = experiment: Antiviral activity against influenza A virus duck/Guangdong/674/2014(H5N6) infected in chicken embryo fibroblasts assessed as effect on embryo survival at 2.5 mmol/L preincubated with virus for 1 hr followed by viral infection measured after […]; assay type: functional, organism-based
Influenza A virus [4] = experiment: Antiviral activity against influenza A virus chicken/china/1220/2012(H5N1) infected in chicken embryo fibroblasts assessed as reduction in viral cytopathic effect preincubated with virus for 1 hr followed by viral infection measured after 2 days by CCK-8 assay; assay type: functional, organism-based
Influenza A virus [5] = experiment: Antiviral activity against influenza A virus duck/Guangdong/674/2014(H5N6) infected in chicken embryo fibroblasts assessed as effect on embryo survival at 0.15625 mmol/L preincubated with virus for 1 hr followed by viral infection measured after […]; assay type: functional, organism-based
Influenza A virus [6] = experiment: Antiviral activity against influenza A virus duck/Guangdong/674/2014(H5N6) infected in chicken embryo fibroblasts assessed as effect on embryo survival at 0.625 mmol/L preincubated with virus for 1 hr followed by viral infection measured after […]; assay type: functional, organism-based
Influenza A virus [7] = experiment: Antiviral activity against influenza A virus chicken/china/1220/2012(H5N1) infected in chicken embryo fibroblasts assessed as effect on embryo survival at 0.15625 mmol/L preincubated with virus for 1 hr followed by viral infection measured after […]; assay type: functional, organism-based
Influenza A virus [8] = experiment: Antiviral activity against influenza A virus chicken/china/1220/2012(H5N1) infected in chicken embryo fibroblasts assessed as effect on embryo survival at 0.0390625 mmol/L preincubated with virus for 1 hr followed by viral infection measured after […]; assay type: functional, organism-based
[9] = Cytotoxicity against chicken embryo fibroblasts assessed as reduction in cell viability after 2 days by CCK-8 assay; assay type: cell-based, Gallus gallus, Fibroblast
How it was run: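 Chicken embryo fibroblasts grown 24 h at 37 °C, then exposed without virus to compounds dissolved in water and serially diluted 3-fold in DMEM. Incubation was at 37 °C under 5% CO₂, with viability read by CCK-8 at 2 days. CC₅₀, the concentration giving a 50% drop in viability, was fitted from the concentration curve.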

Influenza A virus [10] = experiment: Antiviral activity against influenza A virus duck/Guangdong/674/2014(H5N6) infected in chicken embryo fibroblasts assessed as reduction in viral cytopathic effect preincubated with virus for 1 hr followed by viral infection measured after 2 days by CCK-8 assay; assay type: functional, organism-based
Influenza A virus [11] = experiment: Antiviral activity against influenza A virus duck/Guangdong/674/2014(H5N6) infected in chicken embryo fibroblasts assessed as effect on embryo survival at 0.0390625 mmol/L preincubated with virus for 1 hr followed by viral infection measured after […]; assay type: functional, organism-based
Influenza A virus [12] = experiment: Antiviral activity against influenza A virus duck/Guangdong/674/2014(H5N6) infected in chicken embryo fibroblasts assessed as effect on embryo survival at 10 mmol/L preincubated with virus for 1 hr followed by viral infection measured after […]; assay type: functional, organism-based
Influenza A virus [13] = experiment: Antiviral activity against influenza A virus chicken/china/1220/2012(H5N1) infected in chicken embryo fibroblasts assessed as effect on embryo survival at 0.625 mmol/L preincubated with virus for 1 hr followed by viral infection measured after […]; assay type: functional, organism-based
Influenza A virus [14] = experiment: Antiviral activity against influenza A virus chicken/china/1220/2012(H5N1) infected in chicken embryo fibroblasts assessed as effect on embryo survival at 2.5 mmol/L preincubated with virus for 1 hr followed by viral infection measured after […]; assay type: functional, organism-based
Influenza A virus [15] = experiment: Antiviral activity against influenza A virus chicken/china/1220/2012(H5N1) infected in chicken embryo fibroblasts assessed as effect on embryo survival at 10 mmol/L preincubated with virus for 1 hr followed by viral infection measured after […]; assay type: functional, organism-based

T1 sequence (B4URF0 whole entry): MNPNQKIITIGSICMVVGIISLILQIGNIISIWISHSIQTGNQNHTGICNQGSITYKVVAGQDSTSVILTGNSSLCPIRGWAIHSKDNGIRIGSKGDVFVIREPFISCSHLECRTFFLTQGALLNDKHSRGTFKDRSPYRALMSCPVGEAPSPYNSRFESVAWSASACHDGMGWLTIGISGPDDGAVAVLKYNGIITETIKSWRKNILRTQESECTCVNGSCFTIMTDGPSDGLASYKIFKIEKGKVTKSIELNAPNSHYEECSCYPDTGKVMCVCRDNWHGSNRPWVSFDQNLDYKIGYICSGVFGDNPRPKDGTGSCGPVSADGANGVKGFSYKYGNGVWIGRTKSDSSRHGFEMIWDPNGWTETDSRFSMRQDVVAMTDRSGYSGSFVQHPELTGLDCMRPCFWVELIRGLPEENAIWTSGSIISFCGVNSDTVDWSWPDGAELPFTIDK

Structure (SMILES): CCC(CC)O[C@@H]1C=C(C(=O)NCc2ccccc2F)C[C@H](N)[C@H]1NC(C)=O
- IC50 (Neuraminidase [1]): 6.26 µM
- IC50 (Neuraminidase [2]): 14.7 µM

Structure (SMILES): CCC(CC)O[C@@H]1C=C(C(=O)NCc2cc(F)cc(F)c2)C[C@H](N)[C@H]1NC(C)=O
- IC50 (Neuraminidase [1]): 2.22 µM
- IC50 (Neuraminidase [2]): 10.4 µM

Structure (SMILES): CCC(CC)O[C@@H]1C=C(C(=O)NCCc2cccc(F)c2)C[C@H](N)[C@H]1NC(C)=O
- IC50 (Neuraminidase [1]): 15.2 µM
- IC50 (Neuraminidase [2]): 32.5 µM

Structure (SMILES): CCC(CC)O[C@@H]1C=C(C(=O)NCc2ccc(-c3ccsc3)cc2)C[C@H](N)[C@H]1NC(C)=O
- IC50 (Neuraminidase [1]): 29.8 µM
- IC50 (Neuraminidase [2]): > 40 µM

Structure (SMILES): CCC(CC)O[C@@H]1C=C(C(=O)Nc2ccc(N3CCOCC3=O)cc2)C[C@H](N)[C@H]1NC(C)=O
- IC50 (Neuraminidase [1]): 1.46 µM
- IC50 (Neuraminidase [2]): 2.27 µM

Structure (SMILES): CCC(CC)O[C@@H]1C=C(C(=O)O)C[C@H](N)[C@H]1NC(C)=O [OSELTAMIVIR CARBOXYLATE]
- Activity (Influenza A virus [3]): inactive
- EC50 (Influenza A virus [4]): 1.35 µM
- Activity (Influenza A virus [5]): inactive
- Activity (Influenza A virus [6]): inactive
- Activity (Influenza A virus [7]): inactive
- Activity (Influenza A virus [8]): inactive
- CC50 at 48 h [9]: > 1000 µM
- EC50 (Influenza A virus [10]): 0.73 µM
- Activity (Influenza A virus [11]): inactive
- Activity (Influenza A virus [12]): inactive

Structure (SMILES): CCC(CC)O[C@@H]1C=C(C(=O)NCc2ccc(F)cc2)C[C@H](N)[C@H]1NC(C)=O
- IC50 (Neuraminidase [1]): 0.94 µM
- IC50 (Neuraminidase [2]): 2.78 µM

Structure (SMILES): CCC(CC)O[C@@H]1C=C(C(=O)NCc2ccc(F)cc2Cl)C[C@H](N)[C@H]1NC(C)=O
- IC50 (Neuraminidase [1]): 3.91 µM
- IC50 (Neuraminidase [2]): 19.4 µM

Structure (SMILES): CCC(CC)O[C@@H]1C=C(C(=O)NCc2ccc(C)cc2)C[C@H](N)[C@H]1NC(C)=O
- IC50 (Neuraminidase [1]): 2.91 µM
- IC50 (Neuraminidase [2]): 11 µM

Structure (SMILES): CCC(CC)O[C@@H]1C=C(C(=O)NCC(=O)O)C[C@H](N)[C@H]1NC(C)=O
- IC50 (Neuraminidase [1]): 2.53 µM
- IC50 (Neuraminidase [2]): 2.16 µM

Structure (SMILES): CCC(CC)O[C@@H]1C=C(C(=O)NCc2ccc(-c3ccccc3)cc2)C[C@H](N)[C@H]1NC(C)=O
- IC50 (Neuraminidase [1]): 0.96 µM
- IC50 (Neuraminidase [2]): 0.99 µM

Structure (SMILES): CCC(CC)O[C@@H]1C=C(C(=O)N[C@H](C(=O)O)C(C)C)C[C@H](N)[C@H]1NC(C)=O [listing 1 of 2 here]
- IC50 (Neuraminidase [1]): 0.342 µM
- IC50 (Neuraminidase [2]): 0.304 µM

Structure (SMILES): CCC(CC)O[C@@H]1C=C(C(=O)NCc2cccc(F)c2)C[C@H](N)[C@H]1NC(C)=O
- IC50 (Neuraminidase [1]): 5.09 µM
- IC50 (Neuraminidase [2]): 11.4 µM

Structure (SMILES): CCC(CC)O[C@@H]1C=C(C(=O)N(C)CCc2cccc(F)c2)C[C@H](N)[C@H]1NC(C)=O
- IC50 (Neuraminidase [1]): 2.65 µM
- IC50 (Neuraminidase [2]): 2.51 µM

Structure (SMILES): CCC(CC)O[C@@H]1C=C(C(=O)N[C@H](C(=O)O)C(C)C)C[C@H](N)[C@H]1NC(C)=O [listing 2 of 2 here]
- IC50 (Neuraminidase [1]): 0.135 µM
- IC50 (Neuraminidase [2]): 0.248 µM

Structure (SMILES): CCC(CC)O[C@@H]1C=C(C(=O)NCc2ccc(OC)cc2)C[C@H](N)[C@H]1NC(C)=O
- IC50 (Neuraminidase [1]): > 40 µM
- IC50 (Neuraminidase [2]): > 40 µM

Structure (SMILES): CCC(CC)O[C@@H]1C=C(C(=O)N[C@@H](C(=O)O)C(C)C)C[C@H](N)[C@H]1NC(C)=O
- IC50 (Neuraminidase [1]): 0.0883 µM
- IC50 (Neuraminidase [2]): 0.0967 µM
- Activity (Influenza A virus [3]): inactive
- EC50 (Influenza A virus [4]): 4.26 µM
- Activity (Influenza A virus [5]): inactive
- Activity (Influenza A virus [6]): inactive
- Activity (Influenza A virus [7]): inactive
- Activity (Influenza A virus [8]): inactive
- CC50 at 48 h [9]: > 1000 µM
- Activity (Influenza A virus [13]): inactive
- Activity (Influenza A virus [14]): inactive
- Activity (Influenza A virus [15]): Active
- EC50 (Influenza A virus [10]): 1.31 µM
- Activity (Influenza A virus [11]): inactive
- Activity (Influenza A virus [12]): Active

Structure (SMILES): CCC(CC)O[C@@H]1C=C(C(=O)NCc2ccccc2)C[C@H](N)[C@H]1NC(C)=O
- IC50 (Neuraminidase [1]): 9.87 µM
- IC50 (Neuraminidase [2]): 19.9 µM

Structure (SMILES): CCC(CC)O[C@@H]1C=C(C(=O)N[C@@H](C)C(=O)O)C[C@H](N)[C@H]1NC(C)=O
- IC50 (Neuraminidase [1]): 2.2 µM
- IC50 (Neuraminidase [2]): 1.28 µM

Structure (SMILES): CCC(CC)O[C@@H]1C=C(C(=O)NCCN2CCOCC2)C[C@H](N)[C@H]1NC(C)=O
- IC50 (Neuraminidase [1]): 4.24 µM
- IC50 (Neuraminidase [2]): 12.1 µM

Structure (SMILES): CCC(CC)O[C@@H]1C=C(C(=O)NCc2cccc(Cl)c2)C[C@H](N)[C@H]1NC(C)=O
- IC50 (Neuraminidase [1]): 3.02 µM
- IC50 (Neuraminidase [2]): 7.86 µM

Structure (SMILES): C=CCNC(=O)C1=C[C@@H](OC(CC)CC)[C@H](NC(C)=O)[C@@H](N)C1
- IC50 (Neuraminidase [1]): 5.03 µM
- IC50 (Neuraminidase [2]): 0.41 µM

Structure (SMILES): CCC(CC)O[C@@H]1C=C(C(=O)N[C@H](C)C(=O)O)C[C@H](N)[C@H]1NC(C)=O
- IC50 (Neuraminidase [1]): 1.35 µM
- IC50 (Neuraminidase [2]): 1.07 µM

Structure (SMILES): CCC(CC)O[C@@H]1C=C(C(=O)NCCc2ccccc2F)C[C@H](N)[C@H]1NC(C)=O
- IC50 (Neuraminidase [1]): 3.17 µM
- IC50 (Neuraminidase [2]): 5.12 µM

Structure (SMILES): CCC(CC)O[C@@H]1C=C(C(=O)NCc2ccc(Br)cc2)C[C@H](N)[C@H]1NC(C)=O
- IC50 (Neuraminidase [1]): 2.07 µM
- IC50 (Neuraminidase [2]): 6.01 µM

Structure (SMILES): CCC(CC)O[C@@H]1C=C(C(=O)NCc2ccc(-c3cccs3)cc2)C[C@H](N)[C@H]1NC(C)=O
- IC50 (Neuraminidase [1]): 7.75 µM
- IC50 (Neuraminidase [2]): 10.9 µM

Structure (SMILES): CCC(CC)O[C@@H]1C=C(C(=O)Nc2ccc(F)cc2)C[C@H](N)[C@H]1NC(C)=O
- IC50 (Neuraminidase [1]): 11.7 µM
- IC50 (Neuraminidase [2]): 16.3 µM

Structure (SMILES): CCC(CC)O[C@@H]1C=C(C(=O)NCc2ccc(C(F)(F)F)cc2)C[C@H](N)[C@H]1NC(C)=O
- IC50 (Neuraminidase [1]): 10.9 µM
- IC50 (Neuraminidase [2]): 8.78 µM
